Measured values taken from ChEMBL document CHEMBL5058577, “EUbOPEN Chemogenomics Library 2 (Multiplex)” (2022).

System: Fibroblast
Experiment: Multiplex assay against human fibroblast
Format: toxicity, cell-based
Outline: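 Cells stained live at seeding with Hoechst33342, BioTracker Green Microtubule Cytoskeleton Dye, MitoTracker Red and Annexin V Alexa Fluor 680 were imaged on a CQ1 microscope at 37°C and 5% CO2 after compound addition. Their classification by CellPathfinder machine-learning gating ran from Hoechst high-intensity objects versus normal cells, to healthy, pyknosed or fragmented nuclei among normal cells, to mitotic or apoptotic among pyknosed cells. Tubulin, mitochondrial-mass and membrane-permeability phenotypes are per cents of healthy-nucleus cells.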

[1] = 12 h, 1 µM, compound concentration 1 uM, replicate 1
[2] = 12 h, 1 µM, compound concentration 1 uM, replicate 2
[3] = 12 h, 10 µM, compound concentration 10 uM, replicate 1
[4] = 12 h, 10 µM, compound concentration 10 uM, replicate 2
[5] = 24 h, 1 µM, compound concentration 1 uM, replicate 1
[6] = 24 h, 1 µM, compound concentration 1 uM, replicate 2
[7] = 24 h, 10 µM, compound concentration 10 uM, replicate 1
[8] = 24 h, 10 µM, compound concentration 10 uM, replicate 2
[9] = 48 h, 1 µM, compound concentration 1 uM, replicate 1
[10] = 48 h, 1 µM, compound concentration 1 uM, replicate 2
[11] = 48 h, 10 µM, compound concentration 10 uM, replicate 1
[12] = 48 h, 10 µM, compound concentration 10 uM, replicate 2

**Q.** With Cn1cc(C(=O)OCC2CCN(CCNS(C)(=O)=O)CC2)c2ccccc21 as the compound, how does the “Population Apoptotic (%)” value [1] read?
**A.** 44%

**Q.** And the “Population Fragmented Nuclei (%)” value [1]?
**A.** 13%

**Q.** And the “Population Healthy Nuclei (%)” value [1]?
**A.** 71%

**Q.** What about the “Population Hoechst High Intensity Objects (%)” value [1] of the same compound?
**A.** 1%

**Q.** What about the “Population Membrane Permeable-Phenotype (%)” value [1] of the same compound?
**A.** 0%

**Q.** What about the “Population Mitochondria Different-Phenotype (%)” value [1] of the same compound?
**A.** 3%

**Q.** What about the “Population Mitotic Cells (%)” value [1] of the same compound?
**A.** 55%

**Q.** What about the “Population Normal (%)” value [1] of the same compound?
**A.** 98%

**Q.** What about the “Population Pyknosed Nuclei (%)” value [1] of the same compound?
**A.** 14%

**Q.** And the “Population Tubulin-Different-Phenotype (%)” value [1]?
**A.** 23%

**Q.** What about the “Total Cell Count” value [1] of the same compound?
**A.** 202

**Q.** And the “Population Apoptotic (%)” value [2]?
**A.** 33%

**Q.** And the “Population Fragmented Nuclei (%)” value [2]?
**A.** 21%

**Q.** What about the “Population Healthy Nuclei (%)” value [2] of the same compound?
**A.** 46%

**Q.** And the “Population Hoechst High Intensity Objects (%)” value [2]?
**A.** 4%

**Q.** And the “Population Membrane Permeable-Phenotype (%)” value [2]?
**A.** 9%

**Q.** And the “Population Mitochondria Different-Phenotype (%)” value [2]?
**A.** 1%

**Q.** And the “Population Mitotic Cells (%)” value [2]?
**A.** 66%

**Q.** And the “Population Normal (%)” value [2]?
**A.** 95%

**Q.** What about the “Population Pyknosed Nuclei (%)” value [2] of the same compound?
**A.** 32%

**Q.** And the “Population Tubulin-Different-Phenotype (%)” value [2]?
**A.** 37%

**Q.** And the “Total Cell Count” value [2]?
**A.** 164

**Q.** What about the “Population Apoptotic (%)” value [3] of the same compound?
**A.** 48%

**Q.** And the “Population Fragmented Nuclei (%)” value [3]?
**A.** 29%

**Q.** And the “Population Healthy Nuclei (%)” value [3]?
**A.** 55%

**Q.** What about the “Population Hoechst High Intensity Objects (%)” value [3] of the same compound?
**A.** 3%

**Q.** And the “Population Membrane Permeable-Phenotype (%)” value [3]?
**A.** 0%

**Q.** And the “Population Mitochondria Different-Phenotype (%)” value [3]?
**A.** 9%

**Q.** And the “Population Mitotic Cells (%)” value [3]?
**A.** 51%

**Q.** And the “Population Normal (%)” value [3]?
**A.** 96%

**Q.** What about the “Population Pyknosed Nuclei (%)” value [3] of the same compound?
**A.** 14%

**Q.** And the “Population Tubulin-Different-Phenotype (%)” value [3]?
**A.** 41%

**Q.** And the “Total Cell Count” value [3]?
**A.** 207

**Q.** What about the “Population Apoptotic (%)” value [4] of the same compound?
**A.** 25%

**Q.** And the “Population Fragmented Nuclei (%)” value [4]?
**A.** 32%

**Q.** What about the “Population Healthy Nuclei (%)” value [4] of the same compound?
**A.** 51%

**Q.** And the “Population Hoechst High Intensity Objects (%)” value [4]?
**A.** 5%

**Q.** And the “Population Membrane Permeable-Phenotype (%)” value [4]?
**A.** 5%

**Q.** What about the “Population Mitochondria Different-Phenotype (%)” value [4] of the same compound?
**A.** 7%

**Q.** And the “Population Mitotic Cells (%)” value [4]?
**A.** 75%

**Q.** What about the “Population Normal (%)” value [4] of the same compound?
**A.** 94%

**Q.** And the “Population Pyknosed Nuclei (%)” value [4]?
**A.** 16%

**Q.** And the “Population Tubulin-Different-Phenotype (%)” value [4]?
**A.** 47%

**Q.** What about the “Total Cell Count” value [4] of the same compound?
**A.** 184

**Q.** And the “Population Apoptotic (%)” value [5]?
**A.** 31%

**Q.** And the “Population Fragmented Nuclei (%)” value [5]?
**A.** 13%

**Q.** And the “Population Healthy Nuclei (%)” value [5]?
**A.** 74%

**Q.** And the “Population Hoechst High Intensity Objects (%)” value [5]?
**A.** 5%

**Q.** What about the “Population Membrane Permeable-Phenotype (%)” value [5] of the same compound?
**A.** 0%

**Q.** What about the “Population Mitochondria Different-Phenotype (%)” value [5] of the same compound?
**A.** 0%

**Q.** And the “Population Mitotic Cells (%)” value [5]?
**A.** 68%

**Q.** And the “Population Normal (%)” value [5]?
**A.** 94%

**Q.** And the “Population Pyknosed Nuclei (%)” value [5]?
**A.** 11%

**Q.** What about the “Population Tubulin-Different-Phenotype (%)” value [5] of the same compound?
**A.** 23%

**Q.** And the “Total Cell Count” value [5]?
**A.** 201

**Q.** And the “Population Apoptotic (%)” value [6]?
**A.** 30%

**Q.** What about the “Population Fragmented Nuclei (%)” value [6] of the same compound?
**A.** 25%

**Q.** What about the “Population Healthy Nuclei (%)” value [6] of the same compound?
**A.** 47%

**Q.** What about the “Population Hoechst High Intensity Objects (%)” value [6] of the same compound?
**A.** 2%

**Q.** And the “Population Membrane Permeable-Phenotype (%)” value [6]?
**A.** 7%

**Q.** What about the “Population Mitochondria Different-Phenotype (%)” value [6] of the same compound?
**A.** 6%

**Q.** What about the “Population Mitotic Cells (%)” value [6] of the same compound?
**A.** 69%

**Q.** And the “Population Normal (%)” value [6]?
**A.** 97%

**Q.** And the “Population Pyknosed Nuclei (%)” value [6]?
**A.** 26%

**Q.** What about the “Population Tubulin-Different-Phenotype (%)” value [6] of the same compound?
**A.** 48%

**Q.** What about the “Total Cell Count” value [6] of the same compound?
**A.** 168

**Q.** What about the “Population Apoptotic (%)” value [7] of the same compound?
**A.** 80%

**Q.** What about the “Population Fragmented Nuclei (%)” value [7] of the same compound?
**A.** 33%

**Q.** What about the “Population Healthy Nuclei (%)” value [7] of the same compound?
**A.** 53%

**Q.** And the “Population Hoechst High Intensity Objects (%)” value [7]?
**A.** 5%

**Q.** What about the “Population Membrane Permeable-Phenotype (%)” value [7] of the same compound?
**A.** 0%

**Q.** What about the “Population Mitochondria Different-Phenotype (%)” value [7] of the same compound?
**A.** 3%

**Q.** And the “Population Mitotic Cells (%)” value [7]?
**A.** 20%

**Q.** What about the “Population Normal (%)” value [7] of the same compound?
**A.** 94%

**Q.** And the “Population Pyknosed Nuclei (%)” value [7]?
**A.** 13%

**Q.** What about the “Population Tubulin-Different-Phenotype (%)” value [7] of the same compound?
**A.** 42%

**Q.** What about the “Total Cell Count” value [7] of the same compound?
**A.** 201

**Q.** And the “Population Apoptotic (%)” value [8]?
**A.** 41%

**Q.** And the “Population Fragmented Nuclei (%)” value [8]?
**A.** 40%

**Q.** And the “Population Healthy Nuclei (%)” value [8]?
**A.** 43%

**Q.** What about the “Population Hoechst High Intensity Objects (%)” value [8] of the same compound?
**A.** 4%

**Q.** What about the “Population Membrane Permeable-Phenotype (%)” value [8] of the same compound?
**A.** 3%

**Q.** What about the “Population Mitochondria Different-Phenotype (%)” value [8] of the same compound?
**A.** 5%

**Q.** What about the “Population Mitotic Cells (%)” value [8] of the same compound?
**A.** 58%

**Q.** And the “Population Normal (%)” value [8]?
**A.** 95%

**Q.** What about the “Population Pyknosed Nuclei (%)” value [8] of the same compound?
**A.** 16%

**Q.** What about the “Population Tubulin-Different-Phenotype (%)” value [8] of the same compound?
**A.** 52%

**Q.** And the “Total Cell Count” value [8]?
**A.** 188

**Q.** What about the “Population Apoptotic (%)” value [9] of the same compound?
**A.** 54%

**Q.** What about the “Population Fragmented Nuclei (%)” value [9] of the same compound?
**A.** 14%

**Q.** And the “Population Healthy Nuclei (%)” value [9]?
**A.** 72%

**Q.** What about the “Population Hoechst High Intensity Objects (%)” value [9] of the same compound?
**A.** 5%

**Q.** And the “Population Membrane Permeable-Phenotype (%)” value [9]?
**A.** 0%

**Q.** What about the “Population Mitochondria Different-Phenotype (%)” value [9] of the same compound?
**A.** 1%

**Q.** And the “Population Mitotic Cells (%)” value [9]?
**A.** 45%

**Q.** And the “Population Normal (%)” value [9]?
**A.** 94%

**Q.** What about the “Population Pyknosed Nuclei (%)” value [9] of the same compound?
**A.** 12%

**Q.** And the “Population Tubulin-Different-Phenotype (%)” value [9]?
**A.** 23%

**Q.** And the “Total Cell Count” value [9]?
**A.** 197

**Q.** What about the “Population Apoptotic (%)” value [10] of the same compound?
**A.** 52%

**Q.** And the “Population Fragmented Nuclei (%)” value [10]?
**A.** 33%

**Q.** And the “Population Healthy Nuclei (%)” value [10]?
**A.** 54%

**Q.** And the “Population Hoechst High Intensity Objects (%)” value [10]?
**A.** 4%

**Q.** What about the “Population Membrane Permeable-Phenotype (%)” value [10] of the same compound?
**A.** 5%

**Q.** And the “Population Mitochondria Different-Phenotype (%)” value [10]?
**A.** 2%

**Q.** And the “Population Mitotic Cells (%)” value [10]?
**A.** 47%

**Q.** And the “Population Normal (%)” value [10]?
**A.** 95%

**Q.** What about the “Population Tubulin-Different-Phenotype (%)” value [10] of the same compound?
**A.** 43%

**Q.** And the “Total Cell Count” value [10]?
**A.** 177

**Q.** And the “Population Apoptotic (%)” value [11]?
**A.** 68%

**Q.** What about the “Population Fragmented Nuclei (%)” value [11] of the same compound?
**A.** 28%

**Q.** What about the “Population Healthy Nuclei (%)” value [11] of the same compound?
**A.** 58%

**Q.** And the “Population Hoechst High Intensity Objects (%)” value [11]?
**A.** 9%

**Q.** And the “Population Membrane Permeable-Phenotype (%)” value [11]?
**A.** 0%

**Q.** And the “Population Mitochondria Different-Phenotype (%)” value [11]?
**A.** 9%

**Q.** What about the “Population Mitotic Cells (%)” value [11] of the same compound?
**A.** 32%

**Q.** And the “Population Normal (%)” value [11]?
**A.** 90%

**Q.** What about the “Population Pyknosed Nuclei (%)” value [11] of the same compound?
**A.** 13%

**Q.** What about the “Population Tubulin-Different-Phenotype (%)” value [11] of the same compound?
**A.** 49%

**Q.** What about the “Total Cell Count” value [11] of the same compound?
**A.** 199

**Q.** And the “Population Apoptotic (%)” value [12]?
**A.** 50%

**Q.** And the “Population Fragmented Nuclei (%)” value [12]?
**A.** 40%

**Q.** What about the “Population Healthy Nuclei (%)” value [12] of the same compound?
**A.** 46%

**Q.** What about the “Population Hoechst High Intensity Objects (%)” value [12] of the same compound?
**A.** 6%

**Q.** And the “Population Membrane Permeable-Phenotype (%)” value [12]?
**A.** 2%

**Q.** And the “Population Mitochondria Different-Phenotype (%)” value [12]?
**A.** 8%

**Q.** And the “Population Mitotic Cells (%)” value [12]?
**A.** 50%

**Q.** And the “Population Normal (%)” value [12]?
**A.** 93%

**Q.** What about the “Population Pyknosed Nuclei (%)” value [12] of the same compound?
**A.** 12%

**Q.** And the “Population Tubulin-Different-Phenotype (%)” value [12]?
**A.** 60%

**Q.** And the “Total Cell Count” value [12]?
**A.** 190
